Reference: ChEMBL document CHEMBL1152452, “Modifications incorporated in CpG motifs of oligodeoxynucleotides lead to antagonist activity of toll-like receptors 7 and 9” (2009)
Activity calls are given as the source filed them. The calls are words filed in the database; no cut-off is given here.

Legend:
[1] = target: T1, Toll-like receptor 9 (Mus musculus) (UniProt Q9EQU3); assay: Activation of mouse TLR9 expressed in HEK293 cells assessed as NF-kappaB level at 0.3 ug/mL after 18 hrs by reporter gene assay; format: cell-based
T1 sequence (whole entry): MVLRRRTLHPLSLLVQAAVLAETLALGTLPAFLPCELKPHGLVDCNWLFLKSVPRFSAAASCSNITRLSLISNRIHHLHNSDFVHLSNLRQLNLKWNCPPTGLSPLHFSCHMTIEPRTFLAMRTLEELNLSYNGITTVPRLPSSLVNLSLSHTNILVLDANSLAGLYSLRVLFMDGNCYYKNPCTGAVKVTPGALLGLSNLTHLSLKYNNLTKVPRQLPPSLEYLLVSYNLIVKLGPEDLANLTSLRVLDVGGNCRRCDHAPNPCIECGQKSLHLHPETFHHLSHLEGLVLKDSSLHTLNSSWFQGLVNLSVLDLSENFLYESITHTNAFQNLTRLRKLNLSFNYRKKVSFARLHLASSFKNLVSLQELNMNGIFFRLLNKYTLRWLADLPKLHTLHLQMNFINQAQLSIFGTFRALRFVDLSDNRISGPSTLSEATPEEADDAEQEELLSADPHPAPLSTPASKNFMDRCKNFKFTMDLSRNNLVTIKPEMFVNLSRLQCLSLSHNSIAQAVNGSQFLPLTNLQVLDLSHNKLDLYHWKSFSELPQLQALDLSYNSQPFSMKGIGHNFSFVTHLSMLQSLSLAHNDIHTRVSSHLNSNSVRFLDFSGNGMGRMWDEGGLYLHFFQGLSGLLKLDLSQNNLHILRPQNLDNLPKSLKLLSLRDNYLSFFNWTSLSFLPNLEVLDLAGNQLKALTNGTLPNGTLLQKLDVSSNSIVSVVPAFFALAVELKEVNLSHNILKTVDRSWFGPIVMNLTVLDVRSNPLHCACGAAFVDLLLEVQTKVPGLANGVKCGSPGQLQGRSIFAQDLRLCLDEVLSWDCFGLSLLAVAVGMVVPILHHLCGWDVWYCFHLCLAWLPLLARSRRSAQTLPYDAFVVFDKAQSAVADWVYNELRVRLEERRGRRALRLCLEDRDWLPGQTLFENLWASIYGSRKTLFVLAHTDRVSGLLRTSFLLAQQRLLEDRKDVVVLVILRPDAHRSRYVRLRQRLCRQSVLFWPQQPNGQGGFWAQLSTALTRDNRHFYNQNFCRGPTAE
Method in brief: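 HEK293 cells stably expressing mouse TLR9 were transiently transfected with a SEAP reporter for 6 h, then stimulated with ODN at 0.1, 0.3 or 1 μg/mL for 18 h. Reporter expression is given as fold change in NF-κB activity over medium. Representative of two independent experiments.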

J774 = assay: Activation of NF-kappaB in mouse J774 cells at 2.5 ug/ml after 1 hr by EMSA; format: cell-based
Method in brief: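 Murine J774 macrophages in DMEM with 10% FBS and antibiotics, plated at 5×10^6 cells/well. ODNs were given alone or together for 1 h. For inhibition, the agonist ODN at 0.5 μg/mL was co-incubated with the modified ODN at 2.5 μg/mL. Nuclear extracts were resolved by EMSA on native polyacrylamide gels and read by autoradiography.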

Splenocyte [2] = assay: Immunostimulatory activity in C57BL/6 mouse splenocytes assessed as induction of IL12 secretion at 2 to 10 ug/ml after 24 hrs by sandwich ELISA; format: functional, cell-based
Method in brief: (§1)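 C57BL/6 splenocytes (mice 5–8 weeks) at 5 × 10^6 cells/mL in RPMI complete medium. ODNs dissolved in PBS were added and the cells incubated at 37 °C for 24 h. Supernatant IL-12 or IL-6 was measured by sandwich ELISA. Runs were done two or three times, in duplicate per concentration.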

Splenocyte [3] = assay: Immunostimulatory activity in C57BL/6 mouse splenocytes assessed as induction of IL6 secretion at 2 to 10 ug/ml after 24 hrs by sandwich ELISA; format: functional, cell-based; method in brief: as §1
Splenocyte [4] = assay: Inhibition of 5'-CTATCTGACGTTCTCTGT-3'-induced IL12 secretion in C57BL/6 mouse splenocytes at 4 ug/ml after 24 hrs by sandwich ELISA; format: functional, cell-based
Method in brief: (§2)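 Splenocytes from 5–8-week C57BL/6 mice, 5 × 10^6 cells/mL in RPMI complete medium, were co-incubated with the TLR9 agonist ODN (1 µg/mL) plus test ODN at 1 or 4 µg/mL, or over a concentration series, at 37 °C for 24 h. Supernatant IL-12 or IL-6 was measured by sandwich ELISA. Runs were done in duplicate, with three independent experiments.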

Splenocyte [5] = assay: Inhibition of 5'-CTATCTGACGTTCTCTGT-3'-induced IL6 secretion in C57BL/6 mouse splenocytes at 4 ug/ml after 24 hrs by sandwich ELISA; format: functional, cell-based; method in brief: as §2
Mus musculus [6] = assay: Immunostimulatory activity in C57BL/6 mouse assessed as induction of IL10 level in serum at 2 mg/kg, sc after 2 hrs by Luminex multiplex assay; format: functional, organism-based; set-up: dose 2 mg/kg
Method in brief: (§3)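 Female C57BL/6 mice, 5–6 weeks old, n = 3, received a single 2 mg/kg subcutaneous ODN injection in the right flank. Blood was taken by retro-orbital bleeding 2 h later. Naive mice served as baseline. Representative of three experiments.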

Mus musculus [7] = assay: Immunostimulatory activity in C57BL/6 mouse assessed as induction of MCP1 level in serum at 2 mg/kg, sc after 2 hrs by Luminex multiplex assay; format: functional, organism-based; set-up: dose 2 mg/kg; method in brief: as §3
Mus musculus [8] = assay: Immunostimulatory activity in C57BL/6 mouse assessed as induction of KC level in serum at 2 mg/kg, sc after 2 hrs by Luminex multiplex assay; format: functional, organism-based; set-up: dose 2 mg/kg; method in brief: as §3
Mus musculus [9] = assay: Immunostimulatory activity in C57BL/6 mouse assessed as inhibition of 5'-CTATCTGACGTTCTCTGT-3'-induced IL10 production in serum at 2 mg/kg, sc administered 24 hrs prior to 5'-CTATCTGACGTTCTCTGT-3' challenge measured after 2 hrs by Luminex multiplex assay; format: functional, organism-based; set-up: dose 2 mg/kg
Method in brief: (§4)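 C57BL/6 mice received 2 mg/kg ODN sc in one flank. After 24 h, the TLR9 agonist ODN was given at 0.5 mg/kg sc in the opposite flank. Blood was drawn 2 h later and serum cytokines/chemokines were quantified by Luminex multiplex assay. Percent inhibition was taken against the agonist alone. Representative of three experiments.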

Mus musculus [10] = assay: Immunostimulatory activity in C57BL/6 mouse assessed as inhibition of 5'-CTATCTGACGTTCTCTGT-3'-induced KC production in serum at 2 mg/kg, sc administered 24 hrs prior to 5'-CTATCTGACGTTCTCTGT-3' challenge measured after 2 hrs by Luminex multiplex assay; format: functional, organism-based; set-up: dose 2 mg/kg; method in brief: as §4
Mus musculus [11] = assay: Immunostimulatory activity in C57BL/6 mouse assessed as inhibition of 5'-CTATCTGACGTTCTCTGT-3'-induced IL12 production in serum at 2 mg/kg, sc administered 24 hrs prior to 5'-CTATCTGACGTTCTCTGT-3' challenge measured after 2 hrs by sandwich ELISA; format: functional; conditions: C57BL/6, sc, route subcutaneous
Method in brief: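 C57BL/6 mice were pretreated sc in the right flank with 2, 5 or 10 mg/kg ODN. After 24 h, the TLR9 agonist ODN was given at 0.5 mg/kg sc in the left flank. Serum IL-12 was measured by ELISA 2 h later. Representative of two experiments.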

| SMILES | Activity [1] | Activity (J774) | Activity (Splenocyte [2]) | Activity (Splenocyte [3]) | Activity (Splenocyte [4]) | Activity (Splenocyte [5]) | Activity (Mus musculus [6]) | Activity (Mus musculus [7]) | Activity (Mus musculus [8]) | Activity (Mus musculus [9]) | Activity (Mus musculus [10]) | inhibition in vivo at 2 mg/kg (Mus musculus [11]) [%] |
| --- | --- | --- | --- | --- | --- | --- | --- | --- | --- | --- | --- | --- |
| CO[C@@H]1[C@H](OP(=O)(S)OC[C@H]2O[C@@H](n3cc(C)c(=O)[nH]c3=O)C[C@@H]2OP(=O)(S)OC[C@H]2O[C@@H](n3cc(C)c(=O)[nH]c3=O)C[C@@H]2OP(=O)(S)OC[C@H]2O[C@@H](n3ccc(N)nc3=O)C[C@@H]2OP(=O)(S)OC[C@H]2O[C@@H](n3cc(C)c(=O)[nH]c3=O)C[C@@H]2OP(=O)(S)OC[C@H]2O[C@@H](n3ccc(N)nc3=O)C[C@@H]2OP(=O)(S)OC[C@H]2O[C@@H](n3cc(C)c(=O)[nH]c3=O)C[C@@H]2OP(=O)(S)OC[C@H]2O[C@@H](n3cnc4c(=O)[nH]c(N)nc43)C[C@@H]2OP(=O)(S)OC[C@H]2O[C@@H](n3cc(C)c(=O)[nH]c3=O)C[C@@H]2O)[C@@H](COP(=O)(S)O[C@H]2C[C@H](n3ccc(N)nc3=O)O[C@@H]2COP(=O)(S)O[C@H]2C[C@H](n3cnc4c(N)ncnc43)O[C@@H]2COP(=O)(S)O[C@H]2C[C@H](n3cnc4c(=O)[nH]c(N)nc43)O[C@@H]2COP(=O)(S)O[C@H]2C[C@H](n3cc(C)c(=O)[nH]c3=O)O[C@@H]2COP(=O)(S)O[C@H]2C[C@H](n3ccc(N)nc3=O)O[C@@H]2COP(=O)(S)O[C@H]2C[C@H](n3cc(C)c(=O)[nH]c3=O)O[C@@H]2COP(=O)(S)O[C@H]2C[C@H](n3cnc4c(N)ncnc43)O[C@@H]2COP(=O)(S)O[C@H]2C[C@H](n3cc(C)c(=O)[nH]c3=O)O[C@@H]2COP(=O)(S)O[C@H]2C[C@H](n3ccc(N)nc3=O)O[C@@H]2CO)O[C@H]1n1cnc2c(=O)[nH]c(N)nc21 (some centres not stated) | inactive | inactive | Active | Active | Active | Active | inactive | inactive | inactive | Active | Active | 50 |
| COC1[C@H](n2cc(C)c(N)nc2=O)O[C@H](COP(=O)(S)O[C@H]2C[C@H](n3cnc4c(N)ncnc43)O[C@@H]2COP(=O)(S)O[C@H]2C[C@H](n3cnc4c(=O)[nH]c(N)nc43)O[C@@H]2COP(=O)(S)O[C@H]2C[C@H](n3cc(C)c(=O)[nH]c3=O)O[C@@H]2COP(=O)(S)O[C@H]2C[C@H](n3ccc(N)nc3=O)O[C@@H]2COP(=O)(S)O[C@H]2C[C@H](n3cc(C)c(=O)[nH]c3=O)O[C@@H]2COP(=O)(S)O[C@H]2C[C@H](n3cnc4c(N)ncnc43)O[C@@H]2COP(=O)(S)O[C@H]2C[C@H](n3cc(C)c(=O)[nH]c3=O)O[C@@H]2COP(=O)(S)O[C@H]2C[C@H](n3ccc(N)nc3=O)O[C@@H]2CO)[C@H]1OP(=O)(S)OC[C@H]1O[C@@H](n2cnc3c(=O)[nH]c(N)nc32)C[C@@H]1OP(=O)(S)OC[C@H]1O[C@@H](n2cc(C)c(=O)[nH]c2=O)C[C@@H]1OP(=O)(S)OC[C@H]1O[C@@H](n2cc(C)c(=O)[nH]c2=O)C[C@@H]1OP(=O)(S)OC[C@H]1O[C@@H](n2ccc(N)nc2=O)C[C@@H]1OP(=O)(S)OC[C@H]1O[C@@H](n2cc(C)c(=O)[nH]c2=O)C[C@@H]1OP(=O)(S)OC[C@H]1O[C@@H](n2ccc(N)nc2=O)C[C@@H]1OP(=O)(S)OC[C@H]1O[C@@H](n2cc(C)c(=O)[nH]c2=O)C[C@@H]1OP(=O)(S)OC[C@H]1O[C@@H](n2cnc3c(=O)[nH]c(N)nc32)C[C@@H]1OP(=O)(S)OC[C@H]1O[C@@H](n2cc(C)c(=O)[nH]c2=O)C[C@@H]1O (some centres not stated) | inactive | inactive | Active | Active | – | – | inactive | inactive | inactive | Active | Active | 50 |
| COC1[C@H](n2cnc3c(=O)[nH]c(N)nc32)O[C@H](COP(=O)(S)O[C@H]2C[C@H](n3cc(C)c(N)nc3=O)O[C@@H]2COP(=O)(S)O[C@H]2C[C@H](n3cnc4c(N)ncnc43)O[C@@H]2COP(=O)(S)O[C@H]2C[C@H](n3cnc4c(=O)[nH]c(N)nc43)O[C@@H]2COP(=O)(S)O[C@H]2C[C@H](n3cc(C)c(=O)[nH]c3=O)O[C@@H]2COP(=O)(S)O[C@H]2C[C@H](n3ccc(N)nc3=O)O[C@@H]2COP(=O)(S)O[C@H]2C[C@H](n3cc(C)c(=O)[nH]c3=O)O[C@@H]2COP(=O)(S)O[C@H]2C[C@H](n3cnc4c(N)ncnc43)O[C@@H]2COP(=O)(S)O[C@H]2C[C@H](n3cc(C)c(=O)[nH]c3=O)O[C@@H]2COP(=O)(S)O[C@H]2C[C@H](n3ccc(N)nc3=O)O[C@@H]2CO)[C@H]1OP(=O)(S)OC[C@H]1O[C@@H](n2cc(C)c(=O)[nH]c2=O)C[C@@H]1OP(=O)(S)OC[C@H]1O[C@@H](n2cc(C)c(=O)[nH]c2=O)C[C@@H]1OP(=O)(S)OC[C@H]1O[C@@H](n2ccc(N)nc2=O)C[C@@H]1OP(=O)(S)OC[C@H]1O[C@@H](n2cc(C)c(=O)[nH]c2=O)C[C@@H]1OP(=O)(S)OC[C@H]1O[C@@H](n2ccc(N)nc2=O)C[C@@H]1OP(=O)(S)OC[C@H]1O[C@@H](n2cc(C)c(=O)[nH]c2=O)C[C@@H]1OP(=O)(S)OC[C@H]1O[C@@H](n2cnc3c(=O)[nH]c(N)nc32)C[C@@H]1OP(=O)(S)OC[C@H]1O[C@@H](n2cc(C)c(=O)[nH]c2=O)C[C@@H]1O (some centres not stated) | inactive | inactive | Active | Active | – | – | inactive | inactive | inactive | Active | Active | 14 |
